# From PubChem
# In the library only some 4.4% were active in any assay of this set; here they are far more common.
# MsrA inhibitor = bovine MsrA inhibition; purified bovine MsrA, absorbance read-out; inhibition, % at 15.5 µM; hit rate 0.75% among 360,000; in the data active means inhibition above about 4.5%;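 further: 0% = vehicle wells with enzyme and 100% = reference inhibitor wells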
# AI-2 QS modul = modulates the Vibrio harveyi AI-2 quorum sensing system; activity change, % at 7.5 µM; AID 2094; Vibrio harveyi JMH597 AI-2 luminescence/OD600 ratio, 9 h; hits give low values; strain lacks LuxN and CqsS sensors; 0 = neutral-control median; hit rate 0.4% among 300,000; in the data active means activity change below about -75%, passing the limit was not always enough;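 further: luminescence divided by OD600 gain over 9 h not by final OD600 alone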
# bovine MsrA act = activators of bovine methionine sulfoxide reductase A. purified bovine MsrA, absorbance read-out. AID 602163. activation, % at 10.6 µM. hit rate 0.3% among 360,000; in the data active means activation above about 7.5%;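 further: 0% = vehicle and 100% = reference activator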
# HTR2A ag = agonists of mouse serotonin 5-HT2A receptor (HTR2A); P35363; CHO-K1 mHTR2A beta-arrestin complementation, luminescence; percent of 30 µM serotonin response; activation, % at 7.6 µM; hit rate 0.66% among 360,000; AID 624169;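 active means activation above a run cutoff, the mean activation of all tested compounds plus 3 SD, cut at about 14% in these data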;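 further: 0% = plate median of compound wells and 100% = 30 µM serotonin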
# Target sequence (P35363 whole entry, looked up): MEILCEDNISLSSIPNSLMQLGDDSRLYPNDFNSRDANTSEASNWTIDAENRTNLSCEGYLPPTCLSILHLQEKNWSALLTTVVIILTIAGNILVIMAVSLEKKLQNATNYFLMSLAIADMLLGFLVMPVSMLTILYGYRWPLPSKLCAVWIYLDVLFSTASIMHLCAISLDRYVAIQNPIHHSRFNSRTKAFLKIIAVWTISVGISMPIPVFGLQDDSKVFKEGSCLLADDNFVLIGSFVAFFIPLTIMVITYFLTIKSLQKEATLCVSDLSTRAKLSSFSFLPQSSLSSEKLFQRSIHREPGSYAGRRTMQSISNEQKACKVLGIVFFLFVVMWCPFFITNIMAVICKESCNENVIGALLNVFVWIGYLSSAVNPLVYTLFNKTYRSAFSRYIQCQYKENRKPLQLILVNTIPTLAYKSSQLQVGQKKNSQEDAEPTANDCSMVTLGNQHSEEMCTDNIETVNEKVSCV
# Tb MetRS inh = Trypanosoma brucei MetRS inhibition; AID 624268; hit rate 0.4% among 360,000; purified T. brucei MetRS, ATP depletion, Kinase-Glo luminescence; inhibition, % at 11.9 µM;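 active means inhibition above a per-plate cutoff of the control wells' mean inhibition plus 3 SD, cut at about 5.5% in these data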;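 further: 0% = DMSO wells median and 100% = median of wells with control inhibitor compound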
#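 Material: parasite MetRS enzyme / Replication: singlicate, one well per compound / Signal: luminescence of leftover ATP / Schedule: 2 h aminoacylation at 25 °C after 15 min preincubation / Medium: HEPES-MgCl2-KCl buffer plus DTT, spermine, BSA, pyrophosphatase / Doses: 11.9 µM single point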
# AHR activator = activators of human aryl hydrocarbon receptor | P35869 | AHR-responsive luciferase reporter cells, luminescence | activation, % at 5 µM | hit rate 2.5% among 320,000; in the data active means activation above about 47%;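 further: 0% = vehicle wells and 100% = reference agonist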
# MOR ag counter = OPRM1 agonism in mouse HTR2A counterscreen | shares compounds with HTR2A ag | U2OS OPRM1 beta-arrestin PathHunter, luminescence; DMSO 0%, DAMGO 9.3 µM 100% | activation, % at 9.3 µM | hit rate 5.3% among 2,300 | AID 624380;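 active means mean activation above the mean of DMSO-only wells plus 3 SD, cut at about 0.5% in these data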
# m5-HT2A ag conf = mouse HTR2A agonism confirmed | AID 624381 | hit rate 19% among 2,300 | shares compounds with HTR2A ag | activation, % at 7.6 µM | CHO-K1 PathHunter beta-arrestin recruitment, luminescence; DMSO 0%, 30 µM serotonin 100%;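 active means mean activation across triplicates above the hit threshold derived in the original primary screen, cut at about 15% in these data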
# Starred values were filed as active, the others as inactive; / = no result shown.
SMILES,MsrA inhibitor,AI-2 QS modul,bovine MsrA act,HTR2A ag,Tb MetRS inh,AHR activator,MOR ag counter,m5-HT2A ag conf
Cc1cc(OC(C)C(=O)NCC2CCCO2)cc(C)c1Cl (centres undefined),0,26,-6,15*,0,2,-1,-4
CCOC(=O)C1CCCN(S(=O)(=O)c2ccc(OC)cc2)C1 (centres undefined),1,-40,-5,24*,-1,2,-1,-3
COc1ccc(NC(=O)CN(c2ccc(C(C)C)cc2)S(=O)(=O)c2c(C)noc2C)cc1OC,0,21,-7,15*,-1,-3,0,0
C[C@H](NC(=O)c1ncn2c1C(=O)NC[C@H]2C)C(=O)OC(C)(C)C,1,/,-5,2,1,/,/,/
CCC(NC(=S)NCc1ccc(F)cc1)c1ccccc1 (centres undefined),1,14,-9,5,-1,0,/,/
COc1cc(C(=O)NCC(c2cccs2)N2CCOCC2)ccc1OCc1ccccc1 (centres undefined),0,/,-6,-5,0,/,/,/
c1ccc(Cc2cnc(N3CCN(Cc4ccc5c(c4)OCCO5)CC3)nc2)cc1,0,/,/,/,/,/,/,/
Cc1ccc(C(=O)N/C(=C/c2ccc(-c3cccc([N+](=O)[O-])c3)o2)C(=O)NC(C)C)cc1,0,14,-5,21*,-1,10,0,1
COc1cccc(C2N(c3cccc(Cl)c3)C(=O)C3CCCN32)c1OC (centres undefined),1,15,1,17*,0,0,-1,1
Cc1cccc(Nc2ncnc3nc[nH]c23)c1,0,13,-2,0,0,13,/,/
COc1ccc2c(c1)OC(=O)CC2c1ccccc1OC (centres undefined),1,/,-8,16*,-2,/,0,-3
COc1ccc(N(C(=O)Cn2nnc3ccccc32)C(C(=O)NCc2ccco2)c2ccncc2)cc1 (centres undefined),-1,7,-3,2,-1,0,/,/
C[C@@H]1c2ccccc2N2C[C@H](Cc3ccc(C(=O)c4ccccc4)cc3)C[C@@H]12,-1,/,-3,16*,1,/,0,-5
Oc1ccccc1C=NNC(=S)NC1CC2C=CC1C2 (centres undefined),2,/,-1,19*,0,/,0,6
CCC1CCC/C1=N\NC(=O)c1ccoc1C (centres undefined),0,28,-2,-2,0,/,/,/
CCOC(=O)N1CCN(C(=O)c2cccn3c(=O)c4c5c(sc4nc23)CCCC5)CC1,1,3,-4,7,-1,13,/,/
Cc1ccc2c(CN3CCN(c4ccccc4F)CC3)cc(=O)oc2c1,0,/,-4,4,0,/,/,/
CC(=O)c1cccc(NC(=O)Cn2cnc(S(=O)(=O)N3CCCCC3)c2)c1,0,17,-2,-1,1,-1,/,/
OC(c1ccc(Cl)c(F)c1)c1ncc(-c2ccc(Oc3ccccc3)cc2)[nH]1 (centres undefined),2,/,-2,1,0,/,/,/
CC(NC(=O)c1cc(-c2ccncc2)nc2ccc(Cl)cc12)C1CCCO1 (centres undefined),1,15,-8,0,0,16,/,/
O=C(NC(=S)Nc1ccc(N2CCCC2)cc1)c1ccc(F)cc1,1,34,-4,-4,0,5,/,/
FC(F)(F)c1cccc(N2CCN(c3ccc4nnc(-c5ccccc5)n4n3)CC2)c1,1,-3,-1,-1,-1,-1,/,/
CC(C)C[C@H](NC(=O)c1ccccc1)C(=O)N1CCC[C@H]1C(=O)NCc1ccccc1,1,/,/,/,/,/,/,/
CC(C)Oc1ccc(C(=O)Nc2ccc(N3CCN(C(=O)c4ccco4)CC3)cc2)cc1,-1,14,-9,15*,-1,-1,0,-2
CC(C)NC(=O)C1(C)CCN1C(=O)c1ccc(F)c(Cl)c1 (centres undefined),0,/,-1,15*,0,/,-1,-4
SMILES,MsrA inhibitor,AI-2 QS modul,bovine MsrA act,HTR2A ag,Tb MetRS inh,AHR activator,MOR ag counter,m5-HT2A ag conf
S=C(Nc1ccccc1)Nc1cccc(Br)c1,2,0,-1,-3,0,0,/,/
Nc1[nH]c(C(=O)c2ccc(Br)cc2)c(-c2ccc(Cl)cc2[N+](=O)[O-])c1C(=O)NCCc1c[nH]c2ccccc12,0,/,/,/,/,/,/,/
Cn1c2c(c3ccccc31)CCN(CCCCN1CCN(c3ccccc3)CC1)C2=O,1,/,-3,21*,0,/,0,40*
Cc1ccc(S(=O)(=O)N2CCCc3nc(C)c(C)cc32)cc1,0,/,/,/,/,/,/,/
COc1cccc(-c2n[nH]nc2C2=CC(=O)C[C@H](c3ccc(F)cc3)C2)c1,1,/,-3,22*,-1,/,0,0
CC(=O)c1c(C)[nH]c(C(=O)NCc2ccccc2Cl)c1C,0,26,-8,-3,0,-5,/,/
Oc1ccc(Br)cc1-c1cc(-c2ccccc2Cl)[nH]n1,0,19,-5,-9,0,47,/,/
N#Cc1c(N)nc(SCc2ccccc2)c(C#N)c1-c1ccco1,2,-5,0,15*,0,-1,0,-3
CC(C)(C)OC(=O)C[C@@H]1C/C=C\C[C@H](CC(=O)N(CCO)Cc2ccccc2)C(=O)N[C@@H](Cc2c[nH]c3ccccc23)COC1=O,0,/,0,-9,0,7,/,/
c1ccc(N2CCN(Cc3ccsc3)CC2)nc1,0,27,-10,35*,-1,-5,-1,102*
O=C(Nc1ccccn1)[C@@H]1CCC(=O)N1C(=O)OCc1ccccc1,-1,7,-3,18*,-1,1,0,-3
Cc1cccc(NC(=O)c2cnc3ccccn3c2=O)c1,1,/,-2,26*,0,/,-1,-1
O=C(CSc1nnc2c(n1)[nH]c1ccc(F)cc12)Nc1ccccc1F,0,21,-4,6,3,3,/,/
Cc1ccc(OCCC(=O)OCC(=O)Nc2ccccc2)cc1,0,16,-10,17*,0,1,-1,-5
COc1ccccc1CNC(=O)CCNS(=O)(=O)c1ccc2c(c1)CC(C)N2C(C)=O (centres undefined),0,16,-1,-2,0,1,/,/
C[C@H]1CN([C@@H](C)CO)C(=O)c2cc(/C=C/c3ccccc3)cnc2O[C@H]1CN(C)C(=O)c1cccc(F)c1,1,/,0,17*,0,/,-1,-8
CCCCCCn1cc(CN2CC(N3CCCC3)CS2(=O)=O)nn1 (centres undefined),0,/,-5,20*,-1,/,-1,-4
Cc1ccc(S(=O)(=O)N2CC3(O)CN(C(=O)OC(C)C)N(C(=O)OC(C)C)CC3(OC(=O)NCc3ccccc3F)C2)cc1 (centres undefined),0,/,-2,5,0,/,/,/
C#CCOC(=O)CCCC(=O)Nc1ccccc1OC,0,30,0,18*,-1,1,0,0
CC(C)(C)OC(=O)NCCCCCc1cn([C@@H](CO)C(=O)NCCCCCCCCCCC(=O)N2CCN(C(=O)OC(C)(C)C)CC2)nn1,0,/,2,15*,0,-7,0,19*
